Laboratory results published in article PMC7569488 (Science signaling, 2020).
Residue numbers refer to the chain shown, from its start.

Experiments:
MKP3 and MKP1 = conditions: cited from earlier work
MKP5 single mutant M431L = biological target: T1, MKP5 single mutant M431L (Homo sapiens, UniProt Q9Y6W6, M431L); test: Malachite green assay, MKP5 M431L mutant; type: biochemical
T1 sequence (Q9Y6W6 320-467 M431L): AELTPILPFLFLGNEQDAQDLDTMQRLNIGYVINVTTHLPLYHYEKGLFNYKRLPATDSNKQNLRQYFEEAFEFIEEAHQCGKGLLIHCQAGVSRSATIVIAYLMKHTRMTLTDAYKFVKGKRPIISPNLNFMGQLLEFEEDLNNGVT

C2C12 myoblasts [1] = test: C2C12 myoblast proliferation; type: cell-based, mouse; conditions: C2C12, 72 hr
ERK1/2 [2] = test: ERK1/2 phosphorylation in MEFs; type: cell-based, mouse; conditions: Mkp5−/− MEFs
Procedure, shortened: (§1)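 Mouse embryo fibroblasts were derived from Mkp5+/+ and Mkp5−/− embryos (days 13-14) and spontaneously immortalized. Cells were treated with test compound overnight, serum-starved 4 h, then stimulated with TGF-β1 (1 ng/ml) for 10 min. Lysates were immunoblotted for phospho- and total MAPK, and the ratio was quantified by fluorescence imaging. 3-6 independent experiments; means ± SEM; t-test.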

Smad2 = test: TGF-β1-mediated Smad2 phosphorylation in MEFs; type: cell-based, mouse; conditions: TGF-β1 1 ng/ml 10 minutes
C2C12 myoblasts [3] = test: C2C12 myoblast differentiation; type: cell-based, mouse; conditions: C2C12, 72 h
Procedure, shortened: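 C2C12 myoblasts were plated in growth medium, then switched to DMEM with 0.1% FBS, 5 μg/mL insulin and 5 μg/mL selenium, plus DMSO vehicle or test compound. Differentiation ran 72 hr. Cells were stained with MF20 antibody (myosin heavy chain) and DAPI. Fusion index = % of nuclei in myotubes with ≥2 nuclei over total nuclei, counted from ≥10 fields. Means ± SEM; two-tailed t-test.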

MKP5-CD [4] = biological target: T2, MKP5-CD (Homo sapiens, UniProt Q9Y6W6); test: Malachite green phosphatase assay with p38α MAPK phosphopeptide substrate; type: biochemical
T2 sequence (Q9Y6W6 320-467): T1 sequence (Q9Y6W6 320-467 M431L) with L112M

ERK1/2 [5] = test: ERK1/2 activation in C2C12 myoblasts; type: cell-based, mouse; conditions: even at the highest concentration
Procedure, shortened: (§2)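 C2C12 myoblasts (ATCC) were treated with test compound (0, 10, 25, 50 μM) overnight, serum-starved 4 h, lysed and immunoblotted. Antibodies: phospho-ERK1/2 Thr202/Tyr204, phospho-JNK Thr183/Tyr185, phospho-p38α Thr180/Tyr182, plus the matching total proteins. The pMAPK/MAPK ratio was quantified by direct fluorescence imaging. Four independent experiments; means ± SEM; two-tailed t-test.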

MKP5 single mutant T432D = biological target: T3, MKP5 single mutant T432D (Homo sapiens, UniProt Q9Y6W6, T432D); test: Malachite green assay, MKP5 T432D mutant; type: biochemical
T3 sequence (Q9Y6W6 320-467 T432D): T1 sequence (Q9Y6W6 320-467 M431L) with L112M, T113D

PTP-1B = biological target: T4, PTP-1B (Homo sapiens, UniProt P18031); test: Phosphatase selectivity assay, PTP-1B; type: biochemical
T4 sequence (P18031 1-435): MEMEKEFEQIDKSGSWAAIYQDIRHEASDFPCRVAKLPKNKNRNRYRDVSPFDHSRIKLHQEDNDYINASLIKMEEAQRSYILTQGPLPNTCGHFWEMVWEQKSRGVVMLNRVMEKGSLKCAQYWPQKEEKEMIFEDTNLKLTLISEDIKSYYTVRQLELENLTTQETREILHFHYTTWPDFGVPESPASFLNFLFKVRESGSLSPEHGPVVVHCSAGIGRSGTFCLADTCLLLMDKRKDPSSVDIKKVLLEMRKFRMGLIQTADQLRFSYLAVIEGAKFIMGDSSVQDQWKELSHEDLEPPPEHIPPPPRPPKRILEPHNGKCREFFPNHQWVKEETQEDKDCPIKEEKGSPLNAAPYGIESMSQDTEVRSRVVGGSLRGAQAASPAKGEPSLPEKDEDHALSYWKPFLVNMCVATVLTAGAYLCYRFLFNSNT

MKP5-CD [6] = biological target: T2, MKP5-CD; test: DiFMUP steady-state kinetic assay; type: biochemical; conditions: DiFMUP substrate
JNK [7] = test: JNK phosphorylation in MEFs; type: cell-based, mouse
Procedure, shortened: as §1

[8] = tested on: MKP5 mutants M431L, T432D and M431L/T432D; test: Binding affinity for Met431/Thr432 mutants; design: species or system human
JNK [9] = test: JNK activation in C2C12 myoblasts; type: cell-based, mouse; conditions: highest concentration of Compound 1
Procedure, shortened: as §2

MKP3 = test: DiFMUP phosphatase assay, MKP3; type: biochemical; conditions: DiFMUP substrate
MKP5-CD [10] = biological target: T2, MKP5-CD; test: Phosphate sensor steady-state kinetic assay with full-length p38α MAPK substrate; type: biochemical
[11] = tested on: MKP5-CD Tyr^435 mutants (alanine, serine, tryptophan); test: Binding and inhibition experiments with Tyr435 mutants; type: biochemical, human; conditions: Y435A, Y435S, Y435W
p38α MAPK [12] = test: p38α MAPK activation in C2C12 myoblasts; type: cell-based, mouse; conditions: highest concentration of Compound 1, dose-dependent
Procedure, shortened: as §2

MKP5-CD [13] = biological target: T2, MKP5-CD; test: Transient stopped-flow kinetic assay with DiFMUP; type: biochemical
Solubility = type: physicochemical
MKP7 = test: p38α MAPK phosphopeptide phosphatase assay, MKP7; type: biochemical; conditions: p38α MAPK phosphopeptide substrate
Procedure, shortened: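 MKP7-CD (residues 156-301) and MKP5-CD were E. coli-expressed and thrombin-cleaved. Each was assayed with the p38α MAPK diphosphopeptide DDE(Nle)(pT)G(pY)VATR, and released phosphate was detected by malachite green. Activity was normalized to DMSO control and fit to a hyperbolic inhibition equation. The IC50 for MKP7-CD was compared with the IC50 for MKP5-CD.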

p38α MAPK [14] = test: p38α MAPK phosphorylation in MEFs; type: cell-based, mouse
Procedure, shortened: as §1

[15] = biological target: T5, MKP5 M431L/T432D double mutant (Homo sapiens, UniProt Q9Y6W6, M431L/T432D); test: Malachite green assay, MKP5 M431L/T432D double mutant; type: biochemical; conditions: p38α MAPK phosphopeptide
T5 sequence (Q9Y6W6 320-467 M431L/T432D): T1 sequence (Q9Y6W6 320-467 M431L) with T113D

## O=C1/C(=C/c2ccccc2)C(NC2CCCCC2)c2ccccc21 (centres unmarked) [BCI]
MKP3 and MKP1
  relative potency MKP3 versus MKP1: relative equipotency

## CSc1scc2c1-c1nc(SCC(=O)C(C)(C)C)ncc1CC2 [Compound 1, 3,3-dimethyl-1-((9-(methylthio)-5,6-dihydrothieno[3,4-h]quinazolin-2-yl)thio)butan-2-one]
MKP5 single mutant M431L
  IC50: 99 µM
C2C12 myoblasts [1]
  myoblast proliferation (BrdU-positive cells): did not affect C2C12 myoblast proliferation
ERK1/2 [2]
  ERK1/2 phosphorylation: unaffected
Smad2; Mkp5+/+ MEFs
  TGF-β1-mediated Smad2 phosphorylation: inhibited TGF-β1-mediated Smad2 phosphorylation
Smad2; Mkp5−/− MEFs
  TGF-β1-mediated Smad2 phosphorylation: failed to inhibit Smad2 phosphorylation further
C2C12 myoblasts [3]
  myoblast differentiation (myotube fusion index): significantly increased
MKP5-CD [4]; IC50 against MKP5-CD, p38α MAPK phosphopeptide substrate
  IC50: ~3.9 µM
MKP5-CD [4]; p38α MAPK phosphopeptide
  extent of inhibition of MKP5-CD phosphatase activity: did not fully inhibit
ERK1/2 [5]
  activation of ERK1/2: did not alter the activation of ERK1/2
MKP5 single mutant T432D
  IC50: 61 µM
PTP-1B
  IC50: > 100 µM
MKP5-CD [6]
  α (mixed mechanism of inhibition): 4.2
JNK [7]; Mkp5−/− MEFs
  phosphorylation of JNK: did not result in additional phosphorylation
JNK [7]; wild type MEFs
  phosphorylation of JNK: dose-dependent increase
[8]
  binding affinity for M431L, T432D and M431L/T432D mutants: Concomitant reductions in the binding affinity
JNK [9]
  JNK activation: up to 2 fold
MKP3
  increase in IC50 for MKP3 relative to MKP5: at least 16 fold
MKP5-CD [10]
  Ki: 8.9 ± 2.2 µM
MKP5-CD [10]; full-length p38α MAPK substrate
  α (mixed-mechanism inhibition): ≈ 17.4
[11]
  binding to and inhibition of Tyr435 mutants: capable of binding to and inhibiting the activity of only the Y435W mutant
p38α MAPK [12]
  activation of p38α MAPK: up to 4 fold
MKP5-CD [13]; 20 and 40 μM Compound 1
  fold change of burst rate (k1): 7 fold
MKP5-CD [13]; 20 and 40 μM Compound 1 (8.4 ± 0.2 s^−1 without)
  burst rate (k1) in the presence of Compound 1: 1.2 ± 0.02 s⁻¹
Solubility
  solubility: modest solubility
MKP7
  increase in IC50 for MKP7 relative to MKP5: at least 16 fold
p38α MAPK [14]; Mkp5−/− MEFs
  phosphorylation of p38α MAPK: did not result in additional phosphorylation
p38α MAPK [14]; wild type MEFs
  phosphorylation of p38α MAPK: dose-dependent increase
[15]
  inhibition of MKP5 M431L/T432D double mutant: nearly abolished inhibition
